Assay [1] relates to Pseudomonas aeruginosa. As to the kind of experiment: Antibacterial activity against Pseudomonas aeruginosa ATCC 27853 after 18 hrs in presence of ZnCl2 by broth microdilution method. Format: functional. The note with it: ATCC 27853, 18 h. The essentials: (§1)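 Broth microdilution MIC against ATCC 27853 in Mueller-Hinton broth with added salt at final concentrations: NaCl 150 mM, KCl 4.5 mM, NH4Cl 6 µM, ZnCl2 8 µM, FeCl3 4 µM. Inoculum about 1 × 10^6 CFU/mL from exponential phase, mixed 1:1 with two-fold peptide dilutions. MIC read as no visible turbidity after 18 h at 37 °C.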
A general note: In broth dilution the organism is exposed to a series of concentrations in liquid medium.

The subject of assay [2] is Lipopolysaccharide (LPS). As to the kind of experiment: Binding affinity to Pseudomonas aeruginosa ATCC 27853 LPS by SPR spectroscopic analysis. The procedure, abridged:
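Biacore SPR. Peptides were amine-coupled to CM5 chips at 20 µg/mL in 10 mM acetate pH 6.0, giving about 1300 RU. LPS at 3.125–12.5 µg/mL in 20 mM Tris/100 mM NaCl pH 7.4 was flowed at 10 µL/min. Surfaces were regenerated with 50 mM NaOH plus 0.05% SDS. Three independent runs.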
On the technique in general: Surface plasmon resonance follows binding to a sensor surface in real time, without labels.

Assay [3] relates to Pseudomonas aeruginosa. As to the kind of experiment: Antibacterial activity against Pseudomonas aeruginosa ATCC 27853 after 18 hrs in presence of NH4Cl by broth microdilution method. The following applies: ATCC 27853, 18 h. Format: functional. The essentials: as §1
Assay [4] deals with Pseudomonas aeruginosa. In words: Antibacterial activity against Pseudomonas aeruginosa ATCC 27853 assessed as induction of outer membrane permeabilization by measuring NPN uptake by spectrofluorophotometric analysis. Format: functional. The essentials: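 Exponential-phase cells were washed in HEPES pH 7.4 with 5 mM glucose and diluted to about 10^5 CFU/mL. NPN was added at 10 µM final, then peptide at varying concentrations. Fluorescence (ex 350/em 420 nm) was followed to plateau. Values are % NPN uptake relative to polymyxin B at 10 mg/L (100%). Three experiments, duplicates.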

Assay [5] has as its system RAW264.7. In words: Inhibition of LPS-induced iNOS expression in mouse RAW264.7 cells at 10 mg/L after 18 hrs by Western blot analysis. Format: functional, cell-based. The essentials:
(§2)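 Western blot of RAW264.7 lysates after 18 h with LPS at 100 ng/mL, with or without peptide at 10 mg/L. Lysates were run on 8% or 12% SDS-PAGE, transferred to PVDF and blocked in 5% milk/TBST. Primary antibodies were applied at 4 °C overnight, then HRP secondary and ECL detection. β-actin was the loading control.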
A general note: Immunoblotting shows a protein as a band on a membrane.

For assay [6], the system named is RAW264.7. As to the kind of experiment: Inhibition of LPS-induced TLR4 negative regulation in mouse RAW264.7 cells at 10 mg/L after 18 hrs by Western blot analysis. Format: functional, cell-based. The procedure, abridged: as §2
Assay [7] concerns Staphylococcus aureus. As to the kind of experiment: Antibacterial activity against Staphylococcus aureus ATCC 29213 after 18 hrs by broth microdilution method. Format: functional. The note with it: ATCC 29213, 18 h. The essentials: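 Broth microdilution. Exponential-phase bacteria grown in MHB at 37 °C, diluted to about 1 × 10^6 CFU/mL in MHB and mixed 1:1 with two-fold dilutions of peptide. MIC is the lowest concentration with no visible turbidity after 18 h at 37 °C. Controls were uninoculated broth and peptide-free culture. At least three repeats, duplicates each.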

The subject of assay [8] is RAW264.7. As to the kind of experiment: Downregulation of LPS-induced IL-1beta mRNA expression in mouse RAW264.7 cells at 10 mg/L after 18 hrs by real-time PCR analysis. Format: functional, cell-based. The procedure, abridged: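 qRT-PCR: RAW264.7 cells were stimulated with LPS (100 ng/mL) with or without peptide at 10 mg/L for 18 h at 37 °C. Total RNA was taken up with TRIzol. Transcript levels were normalized to GAPDH and expressed as fold change versus untreated cells. Three experiments, triplicates each.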

Assay [9] deals with Pseudomonas aeruginosa. As to the kind of experiment: Antibiofilm activity against Pseudomonas aeruginosa ATCC 27853 assessed as reduction in cell density of biofilm at 4 times MIC after 1 hr by SEM analysis. Format: functional. The procedure, abridged: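 Biofilm imaging: biofilms grown on sterile coverslips in 12-well wells were treated with peptides at 4 × MIC for 1 h, then fixed overnight in 2.5% glutaraldehyde and viewed by SEM. Untreated control. At least three repeats.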

Assay [10] concerns Pseudomonas aeruginosa. In words: Antibacterial activity against Pseudomonas aeruginosa ATCC 27853 assessed as induction of intracellular content dispersion at MIC after 1 hr by TEM analysis. Format: functional, cell-based. The procedure, abridged: (§3)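 For TEM, exponential-phase cells were washed in PBS pH 7.4, adjusted to OD600 0.2 and treated at 1 × MIC for 60 min at 37 °C. Fixation was 2.5% glutaraldehyde at 4 °C overnight, then 2% osmium tetroxide for 70 min. Samples went through a graded ethanol series, ethanol/acetone and acetone before imaging. Untreated control.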

In assay [11] the test system is Pseudomonas aeruginosa. As to the kind of experiment: Antibacterial activity against Pseudomonas aeruginosa ATCC 27853 assessed as induction of membrane distortion at MIC after 1 hr by SEM analysis. Format: functional. The procedure, abridged: (§4)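 For SEM, exponential-phase cells were washed in PBS pH 7.4, set to OD600 0.2 and exposed to 1 × MIC for 60 min at 37 °C. They were fixed in 2.5% glutaraldehyde at 4 °C overnight, dehydrated through graded ethanol and tert-butanol, dried, gold-coated and imaged. Untreated control. At least three repeats, duplicates.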

For assay [12], the system named is Pseudomonas aeruginosa. As to the kind of experiment: Antibacterial activity against Pseudomonas aeruginosa ATCC 27853 assessed as induction of cytoplasmic membrane depolarization after 90 min incubation under dark condition by diSC3-5 dye-based fluorescence analysis. Format: functional. The procedure, abridged:
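Exponential-phase cells were washed three times in 5 mM HEPES (pH 7.4). diSC3-5 (0.4 µM final) and KCl (0.1 M final) were added, then the cells were incubated 90 min at 37 °C in the dark. Peptide at a range of concentrations was added and fluorescence followed at ex 622/em 670 nm. Three independent experiments, duplicates each.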

The subject of assay [13] is Pseudomonas aeruginosa. As to the kind of experiment: Antibacterial activity against Pseudomonas aeruginosa ATCC 27853 assessed as induction of membrane damage at MIC after 1 hr by SEM analysis. Format: functional. The essentials:
as §4

Assay [14] relates to Pseudomonas aeruginosa. As to the kind of experiment: Antibacterial activity against Pseudomonas aeruginosa ATCC 27853 assessed as induction of membrane integrity disruption at MIC after 15 mins by PI-staining based flow cytometry (reference value: 4.7%).
The test system of assay [15] is Pseudomonas aeruginosa. As to the kind of experiment: Antibacterial activity against Pseudomonas aeruginosa ATCC 27853 assessed as induction of membrane damage at MIC after 1 hr by TEM analysis. Format: functional. The procedure, abridged: as §3
The subject of assay [16] is Pseudomonas aeruginosa. As to the kind of experiment: Antibacterial activity against Pseudomonas aeruginosa ATCC 27853 assessed as induction of membrane corrugation at MIC after 1 hr by SEM analysis. Format: functional. The procedure, abridged: as §4

Broadly, the MIC is the lowest concentration that inhibits growth of the organism.

Active and inactive are the calls of the source. No cut-off for these calls is given here.

H-LRRLRRRWWRRRLRRL-NH2: the MIC in [1], in [3] and in assay [7] was 8 µg/mL throughout. Further, the Activity entry in assay [2] and in assay [4] was “Dose-dependent effect” each time. Further, the inhibition entry in assay [5] and in [6] was “Active” in each case. For the same substance, the outcome in [8] and in assay [9] was Active.
Regarding H-LRRLRRRWWWRRRLRRL-NH2, the minimum inhibitory concentration (MIC) in assay [1] turned out to be 8 µg/mL; in [3], 4 µg/mL; in assay [7], 8 µg/mL. For the same substance, the result in [10], in assay [11], in assay [13], in [15], in [8] and in assay [16] was Active. In assay [9], the outcome was Active. Also, the Activity result is “Dose-dependent effect” in [2], “Dose-dependent effect” in assay [12], “Dose-dependent effect” in assay [4] and 99.5% in assay [14]. Also, the inhibition entry in assay [5] and in assay [6] was “Active” throughout.

For the origin of these results see ChEMBL document CHEMBL4007441, “Novel Design of Heptad Amphiphiles To Enhance Cell Selectivity, Salt Resistance, Antibiofilm Properties and Their Membrane-Disruptive Mechanism” (J Med Chem, 2017).
